The values that follow come from ChEMBL document CHEMBL4219181, “Site-specific effect of polar functional group-modification in lipids of TLR2 ligands for modulating the ligand immunostimulatory activity” (Bioorg Med Chem Lett, 2018).

Molecules are shown by their SMILES. Active and inactive are the calls of the source. The calls are words filed in the database; no cut-off is given here. Where a SMILES comes first, the peptide text is derived from it. The star is where a group is joined. Propyl(2R-PamO,3-PamO) = CCCCCCCCCCCCCCCC(=O)OC[C@H](C*)OC(=O)CCCCCCCCCCCCCCC; X1 = CCCCCCCCCCCCCCCC(=O)OC[C@H](C*)OC(=O)CCCCCNC(=O)CCCCCCCC; X2 = CCCCCCCCCCCCCCCC(=O)OC[C@H](C*)OC(=O)CCNC(=O)CCCCCCCCCCC; X3 = CCCCCCCCCCCCCCCC(=O)OC[C@H](C*)OC(=O)CCCNC(=O)CCCCCCCCCC; X4 = CCCCCCCCCCCCCCCC(=O)OC[C@H](C*)OC(=O)CCCCCCNC(=O)CCCCCCC; X5 = CCCCCCCCCCCCCCCC(=O)OC[C@H](C*)OC(=O)CCCCNC(=O)CCCCCCCCC; X6 = CCCCCCCCCCCCCCCC(=O)O[C@H](COC(=O)CCCCCCCCCCNC(=O)CCC)C*; X7 = CCCCCCCCCCCCCCCC(=O)O[C@H](COC(=O)CCCCCCCCNC(=O)CCCCC)C*; X8 = CCCCCCCCCCCCCCCC(=O)O[C@H](COC(=O)CCCCCCCCCCCNC(=O)CC)C*; X9 = CCCCCCCCCCCCCCCC(=O)O[C@H](COC(=O)CCCCCCCCCNC(=O)CCCC)C*

In assay [1] the test system is RAW264.7. In words: Immunostimulatory activity in mouse RAW264.7 cells assessed as increase in TNF-alpha production at 1 to 100 nM after 24 hrs by ELISA. The format is functional, cell-based. A general note: An ELISA detects its analyte on a solid surface through an enzyme-linked reagent.
In assay [2] the target is Toll-like receptor 2 (Homo sapiens, UniProt O60603). Put plainly: Inhibition of biotin labelled Pam2CSK4 binding to His tagged human TLR2 after 45 mins by AlphaScreen assay. The method in brief:
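Competitive binding was measured by AlphaScreen using His-tagged human TLR2 protein and biotinylated Pam2CSK4 as the tracer ligand. Competing ligands displace Pam2CSK4-biotin and lower the luminescent proximity signal.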

The target in assay [3] is Toll-like receptor 2 (Mus musculus, UniProt Q9QUN7). In words: Inhibition of biotin labelled Pam2CSK4 binding to mouse TLR2 Fc chimera protein after 45 mins by AlphaScreen assay. (Alpha assays give light when donor and acceptor beads are brought close together.)
Sequence of Toll-like receptor 2 (Mus musculus, UniProt Q9QUN7) (Q9QUN7 whole entry): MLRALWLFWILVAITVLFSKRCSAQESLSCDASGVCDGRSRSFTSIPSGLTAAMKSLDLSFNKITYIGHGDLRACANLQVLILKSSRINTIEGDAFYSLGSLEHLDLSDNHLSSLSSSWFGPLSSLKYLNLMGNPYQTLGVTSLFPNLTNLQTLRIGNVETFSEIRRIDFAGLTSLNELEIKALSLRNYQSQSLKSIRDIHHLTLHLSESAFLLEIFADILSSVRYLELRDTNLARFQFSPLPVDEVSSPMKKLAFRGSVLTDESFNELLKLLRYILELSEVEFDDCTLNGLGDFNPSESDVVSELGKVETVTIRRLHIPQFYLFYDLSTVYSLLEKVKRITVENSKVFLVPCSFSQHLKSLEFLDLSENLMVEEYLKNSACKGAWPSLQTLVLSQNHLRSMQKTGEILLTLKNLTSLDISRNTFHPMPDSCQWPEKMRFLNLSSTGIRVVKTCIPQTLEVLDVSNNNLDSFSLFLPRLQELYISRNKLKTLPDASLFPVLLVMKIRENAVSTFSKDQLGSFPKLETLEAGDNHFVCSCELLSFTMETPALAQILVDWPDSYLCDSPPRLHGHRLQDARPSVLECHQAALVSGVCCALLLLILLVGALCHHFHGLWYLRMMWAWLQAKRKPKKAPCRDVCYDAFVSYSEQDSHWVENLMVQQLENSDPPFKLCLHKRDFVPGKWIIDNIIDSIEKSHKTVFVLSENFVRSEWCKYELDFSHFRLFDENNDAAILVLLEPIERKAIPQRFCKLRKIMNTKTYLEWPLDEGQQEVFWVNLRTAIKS
Assay [4] relates to THP-1. Put plainly: Immunostimulatory activity in human THP1 cells assessed as increase in TNF-alpha production at 1 to 100 nM after 24 hrs by ELISA. The class given is functional, cell-based.
For assay [5], the system named is THP-1. In words: Immunostimulatory activity in human THP1 cells assessed as increase in IL-6 production at 1 to 100 nM after 24 hrs by ELISA. The class given is functional, cell-based. In outline: (§1)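 PMA-differentiated THP-1 human monocytic cells were incubated with a range of ligand concentrations. Secreted IL-6 was measured by ELISA. Data are mean ± standard error of triplicate values, and similar results were obtained in two or three independent experiments.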

The test system of assay [6] is RAW264.7. In words: Immunostimulatory activity in mouse RAW264.7 cells assessed as increase in IL-6 production at 1 to 100 nM after 24 hrs by ELISA. The format is functional, cell-based. The method in brief: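 Murine RAW264.7 macrophages were incubated with various ligand concentrations, and secreted IL-6 was quantified by ELISA. Values are mean ± standard error of triplicates, with results reproduced in two or three independent experiments.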

In assay [7] the test system is THP-1. Put plainly: Immunostimulatory activity in human THP1 cells assessed as increase in TNF-alpha production after 24 hrs by ELISA. The class given is functional, cell-based.
For assay [8], the system named is THP-1. In words: Immunostimulatory activity in human THP1 cells assessed as increase in IL-6 production after 24 hrs by ELISA. The class given is functional, cell-based. In outline: as §1

Broadly, the IC50 is the midpoint of a concentration-inhibition curve. High values mean a need for much substance, low ones inhibition by little substance.

Sequence of Toll-like receptor 2 (Homo sapiens, UniProt O60603) (O60603 whole entry): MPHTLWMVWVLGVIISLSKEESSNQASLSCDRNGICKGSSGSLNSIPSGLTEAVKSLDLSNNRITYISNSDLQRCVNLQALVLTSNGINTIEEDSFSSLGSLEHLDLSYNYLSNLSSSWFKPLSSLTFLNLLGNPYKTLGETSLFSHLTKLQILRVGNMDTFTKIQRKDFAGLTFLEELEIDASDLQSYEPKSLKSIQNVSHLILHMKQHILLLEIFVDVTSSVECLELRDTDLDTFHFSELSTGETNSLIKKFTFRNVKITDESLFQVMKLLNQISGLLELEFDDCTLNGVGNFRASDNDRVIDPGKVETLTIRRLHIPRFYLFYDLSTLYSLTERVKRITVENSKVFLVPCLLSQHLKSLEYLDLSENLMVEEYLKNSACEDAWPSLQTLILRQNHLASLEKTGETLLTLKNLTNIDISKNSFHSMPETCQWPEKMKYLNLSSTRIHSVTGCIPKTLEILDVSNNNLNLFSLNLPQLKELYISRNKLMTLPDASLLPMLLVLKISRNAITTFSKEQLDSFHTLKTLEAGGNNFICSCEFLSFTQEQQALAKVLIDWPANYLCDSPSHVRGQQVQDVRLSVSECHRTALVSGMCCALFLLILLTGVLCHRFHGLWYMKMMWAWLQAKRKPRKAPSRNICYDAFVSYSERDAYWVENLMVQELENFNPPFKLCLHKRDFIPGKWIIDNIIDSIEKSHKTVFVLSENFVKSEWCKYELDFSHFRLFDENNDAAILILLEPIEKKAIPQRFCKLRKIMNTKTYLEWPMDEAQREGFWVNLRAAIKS

On to `CCCCCCCCCCCCCCCC(=O)OC[C@H](CSC[C@H](N)C(=O)N[C@@H](CO)C(=O)N[C@@H](CCCCN)C(=O)N[C@@H](CCCCN)C(=O)N[C@@H](CCCCN)C(=O)N[C@@H](CCCCN)C(=O)O)OC(=O)CCCCCCCCCCCCCCC` (H-C(Propyl(2R-PamO,3-PamO))SKKKK-OH), for which the outcome in assay [1] and in assay [4] was inactive. Besides, the IC50 was 0.426 to 0.55 µM in assay [2] and 0.349 µM in assay [3].

On to `CCCCCCCCCCCCCCCC(=O)OC[C@H](CSC[C@H](N)C(=O)N[C@@H](CO)C(=O)N[C@@H](CCCCN)C(=O)N[C@@H](CCCCN)C(=O)N[C@@H](CCCCN)C(=O)N[C@@H](CCCCN)C(=O)O)OC(=O)CCCNC(=O)CCCCCCCCCC` (H-C(X3)SKKKK-OH), for which the result in assay [1], in assay [5], in assay [4] and in assay [6] was Active. Besides, the IC50 in assay [2] worked out at 1.96 µM; in assay [3] it was 1.38 µM.

In the case of `CCCCCCCCCCCCCCCC(=O)OC[C@H](CSC[C@H](N)C(=O)N[C@@H](CO)C(=O)N[C@@H](CCCCN)C(=O)N[C@@H](CCCCN)C(=O)N[C@@H](CCCCN)C(=O)N[C@@H](CCCCN)C(=O)O)OC(=O)CCCCCNC(=O)CCCCCCCC` (H-C(X1)SKKKK-OH), the result in assay [1], in assay [5], in assay [4] and in assay [6] was Active. Further, the IC50 in assay [2] and in assay [3] was 4.75 µM in each case.

In the case of `CCCCCCCCCCCCCCCC(=O)O[C@H](COC(=O)CCCCCCCCCCCNC(=O)CC)CSC[C@H](N)C(=O)N[C@@H](CO)C(=O)N[C@@H](CCCCN)C(=O)N[C@@H](CCCCN)C(=O)N[C@@H](CCCCN)C(=O)N[C@@H](CCCCN)C(=O)O` (H-C(X8)SKKKK-OH), the Activity result in assay [7] and in assay [8] was “Dose-dependent effect” in each case. The compound also had an IC50 in assay [2] of 3.94 µM.

For `CCCCCCCCCCCCCCCC(=O)O[C@H](COC(=O)CCCCCCCCNC(=O)CCCCC)CSC[C@H](N)C(=O)N[C@@H](CO)C(=O)N[C@@H](CCCCN)C(=O)N[C@@H](CCCCN)C(=O)N[C@@H](CCCCN)C(=O)N[C@@H](CCCCN)C(=O)O` (H-C(X7)SKKKK-OH), the Activity result in assay [7] and in assay [8] was “Dose-dependent effect” throughout. Also, in assay [2], the IC50 is 7.52 µM.

`CCCCCCCCCCCCCCCC(=O)OC[C@H](CSC[C@H](N)C(=O)N[C@@H](CO)C(=O)N[C@@H](CCCCN)C(=O)N[C@@H](CCCCN)C(=O)N[C@@H](CCCCN)C(=O)N[C@@H](CCCCN)C(=O)O)OC(=O)CCNC(=O)CCCCCCCCCCC` (H-C(X2)SKKKK-OH): the result in assay [1], in assay [5], in assay [4] and in assay [6] was Active. Besides, the IC50 in assay [2] was 1.68 µM; in assay [3], 1.04 µM.

Regarding `CCCCCCCCCCCCCCCC(=O)O[C@H](COC(=O)CCCCCCCCCCNC(=O)CCC)CSC[C@H](N)C(=O)N[C@@H](CO)C(=O)N[C@@H](CCCCN)C(=O)N[C@@H](CCCCN)C(=O)N[C@@H](CCCCN)C(=O)N[C@@H](CCCCN)C(=O)O` (H-C(X6)SKKKK-OH), the Activity entry in assay [7] and in assay [8] was “Dose-dependent effect” in each case. For the same compound, in assay [2], the IC50 was 4.36 µM.

As to `CCCCCCCCCCCCCCCC(=O)O[C@H](COC(=O)CCCCCCCCCNC(=O)CCCC)CSC[C@H](N)C(=O)N[C@@H](CO)C(=O)N[C@@H](CCCCN)C(=O)N[C@@H](CCCCN)C(=O)N[C@@H](CCCCN)C(=O)N[C@@H](CCCCN)C(=O)O` (H-C(X9)SKKKK-OH), the Activity entry in assay [7] and in assay [8] was “Dose-dependent effect” each time. Also, the IC50 in assay [2] was determined as 6.43 µM.

On to `CCCCCCCCCCCCCCCC(=O)OC[C@H](CSC[C@H](N)C(=O)N[C@@H](CO)C(=O)N[C@@H](CCCCN)C(=O)N[C@@H](CCCCN)C(=O)N[C@@H](CCCCN)C(=O)N[C@@H](CCCCN)C(=O)O)OC(=O)CCCCCCNC(=O)CCCCCCC` (H-C(X4)SKKKK-OH), for which the outcome in assay [1], in assay [5], in assay [4] and in assay [6] was Active. Moreover, the IC50 in assay [2] was 3.37 µM; in assay [3], 5.69 µM.

Take `CCCCCCCCCCCCCCCC(=O)OC[C@H](CSC[C@H](N)C(=O)N[C@@H](CO)C(=O)N[C@@H](CCCCN)C(=O)N[C@@H](CCCCN)C(=O)N[C@@H](CCCCN)C(=O)N[C@@H](CCCCN)C(=O)O)OC(=O)CCCCNC(=O)CCCCCCCCC` (H-C(X5)SKKKK-OH): the outcome in assay [1], in assay [5], in assay [4] and in assay [6] was Active. Besides, the IC50 in assay [2] turned out to be 4.65 µM; in assay [3] it was 5.61 µM.
